Data as given in ChEMBL document CHEMBL4145581, “Piperidine Alkaloids with Diverse Skeletons from Anacyclus pyrethrum” (J Nat Prod, 2018).

The compounds below were run against T1, Menin (Homo sapiens) (UniProt O00255) (assay: Inhibition of FITC-labelled MLL1 binding to menin (unknown origin) at 20 uM after 120 mins by fluorescence polarization method relative to control).
T1 sequence (whole entry): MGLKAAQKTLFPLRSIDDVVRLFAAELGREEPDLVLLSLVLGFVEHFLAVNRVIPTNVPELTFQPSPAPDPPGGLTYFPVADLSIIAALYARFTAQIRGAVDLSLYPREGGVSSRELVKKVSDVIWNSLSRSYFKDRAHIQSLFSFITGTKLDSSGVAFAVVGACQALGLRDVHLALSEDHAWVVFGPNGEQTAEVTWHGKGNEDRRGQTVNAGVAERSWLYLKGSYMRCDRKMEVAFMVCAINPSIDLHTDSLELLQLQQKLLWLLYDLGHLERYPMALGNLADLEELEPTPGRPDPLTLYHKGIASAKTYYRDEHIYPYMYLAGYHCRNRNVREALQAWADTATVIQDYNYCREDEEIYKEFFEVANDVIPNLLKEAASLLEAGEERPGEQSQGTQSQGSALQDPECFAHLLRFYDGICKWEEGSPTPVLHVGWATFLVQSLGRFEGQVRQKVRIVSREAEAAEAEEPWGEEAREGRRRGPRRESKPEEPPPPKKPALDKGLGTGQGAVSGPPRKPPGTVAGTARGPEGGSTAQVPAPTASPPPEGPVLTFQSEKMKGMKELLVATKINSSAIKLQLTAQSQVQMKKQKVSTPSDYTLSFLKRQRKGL
Outline: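 Menin–MLL1 protein–protein interaction inhibition assay with fluorescence polarization read-out on a plate reader. MI-2-2 served as the positive control.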

| SMILES | inhibition |
| --- | --- |
| CC(=O)NC(C)(C)C1C=C2CC(C)(C)NC(C)=C2C(=O)C1C (stereo not drawn) | < 50% |
| CC(=O)NC(C)(C)CC1=C[C@@]2(C)C(=O)C(C)(C)NC(C)=C2C1=O | < 50% |
| CC1=C2C(=O)C3=CC(C)(C)N=C4CC(C)(C)C[C@@]2(CC(C)(C)N1)[C@]34O | < 50% |
| CC1=C2C3=C(C)C(=O)C(C)(C)N=C3C[C@@]2(C)CC(C)(C)N1 | < 50% |
| CC1=C2NC(C)(C)CC2=NC(C)(C)C1=O | < 50% |
| CC1(C)CC2=NC(C)(C)C3=NC(C)(C)CC3(O)C2=N1 (stereo not drawn) | < 50% |
| CC1=CC(=O)NC(C)(C)C1 | < 50% |
| CC1(C)CC2=NC(C)(C)C(=O)C(C(C)(C)O)=C2N1 | < 50% |
| CC1(C)CC(C2OC2(C)C)=CC(=O)N1 (stereo not drawn) | < 50% |
| CC(=O)NC(C)(C)C[C@@]1(O)C(=O)C2=C(C)NC(C)(C)C(=O)C2(C)[C@H]1O (stereo partly drawn) | < 50% |
| CC1=CC(C)(C)NC1=O | < 50% |
| CC(=O)NC(C)(C)[C@H]1C(=O)C2=CC(C)(C)NC(C)=C2C(=O)[C@@H]1C=C(C)C | < 50% |
| CC(=O)NC(C)(C)[C@H]1C(=O)C2=CC(C)(C)NC(C)=C2C(=O)[C@@H]1C | < 50% |
